CASP6 VEID inh: inhibitors of human caspase-6 | inhibition, % at 12.5 µM | purified caspase-6, Z-VEID-R110 cleavage fluorescence | AID 686996 | hit rate 0.53% among 350,000 | P55212;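 active = mean inhibition across replicates at least about 35%, with every replicate also reaching that limit, limit read from the data; inconclusive = only one of the two criteria met; inactive = neither criterion met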;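 also: 0% = median of neutral control wells and 100% = no fluorescence left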
Target sequence (P55212 24-179 limits assumed): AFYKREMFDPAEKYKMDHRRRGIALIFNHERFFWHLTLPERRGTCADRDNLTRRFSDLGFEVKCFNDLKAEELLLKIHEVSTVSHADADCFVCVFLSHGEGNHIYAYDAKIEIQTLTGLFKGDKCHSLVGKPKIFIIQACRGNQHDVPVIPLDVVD
Target sequence (P55212 194-293 limits assumed): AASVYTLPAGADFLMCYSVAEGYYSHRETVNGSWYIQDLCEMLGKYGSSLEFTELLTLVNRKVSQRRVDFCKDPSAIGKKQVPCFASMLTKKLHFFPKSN
T cell HTS: T cell immune modulators affecting CD8 T cell-vesicle binding. 2C CD8+ T cell-vesicle binding, flow cytometry; hits give low values. response (vesicle binding), % at 7 µM. AID 2052. hit rate 0.068% among 330,000;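 active = response, share of CD8 T cells binding vesicles, and their 90th percentile fluorescence all below set limits, cut at about 80% in these data, passing the limit was not always enough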;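 also: values below 100% mean blocked vesicle binding to the CD8+ T cells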
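Test system: purified 2C TCR transgenic mouse naive CD8+ T cells. Probe or stimulus: QL9-peptide-loaded Drosophila micro-vesicles bearing Ld, ICAM-1 and B7-1. Incubation: binding step 1.5 h, 37 °C, antibody labelling 20 min, ice. Measured by: flow cytometry of vesicle-bound cells.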
Myeloid diff 2: promotes myeloid progenitor differentiation. ER-HoxA9 myeloid progenitors, lysozyme-GFP differentiation, flow cytometry. calls only at 10 µM. hit rate 1% among 360,000;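 active = normalized GFP-positive differentiation at or above the plate's own cutoff, the solvent-only control mean plus 3 SD; inconclusive = no clear call, values can overlap the other calls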;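 also: cells exposed to compound for four days before flow analysis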
Vif inh: inhibitors of HIV Vif; AID 602346; HEK293T cells, Vif self-association by quenched fluorescence, imaging, 24 h; inhibition, % at 7.49 µM; hit rate 0.35% among 340,000; in the data active = inhibition above about 50%, passing the limit was not always enough; inconclusive = no clear call, values can overlap the other calls; inactive = below about 31%
Active calls of the source: *; i = inactive; ? = inconclusive; . = no result shown; + = active, no number. A selection: hits, their analogues and other compounds. The true share with any hit is near 1.4%.

SMILES	CASP6 VEID inh	T cell HTS	Myeloid diff 2	Vif inh
COC(=O)CSc1nc(C2CC2)cc(C(F)(F)F)c1C#N	.	478	i	79*
COc1ccc2c3c([nH]c2c1)[C@H](CO)N(C(=O)CN(C)C)CC31CCN(CC2CCCC2)CC1	-1	.	.	.
COc1ccc(N2CCN(C(=O)CCNS(=O)(=O)c3ccc(C)cc3)CC2)cc1	36*	248	i	-6
O=C(O)c1ccc(-c2ccc(/C=N/Nc3ccc([N+](=O)[O-])cc3)o2)cc1	2	252	+	i
O=C(C1CCCC1)N1CC(=O)N2[C@H](CO)[C@H](c3ccc(C#Cc4cccc(F)c4)cc3)[C@@H]2C1	0	.	.	.
CN1CCN(CCCNC(=O)c2ccc(/C=C3/Sc4ccccc4N(Cc4cccc(Cl)c4)C3=O)cc2)CC1	-133	.	+	1
CC(C)(O)C#Cc1ccc(N2C(c3ccsc3)=Cc3ccc(F)cc3C2c2c[nH]c3ccc(C#N)cc23)cc1 (centres undefined)	-1	.	+	.
C[C@@H]1CN([C@@H](C)CO)C(=O)Cc2cc(NC(=O)Cc3ccccc3)ccc2O[C@H]1CN(C)C(=O)Nc1ccc2c(c1)OCO2	2	.	.	.
Cc1ccc(-c2nsc(SCC(=O)Nc3ccc4c(c3)OCO4)n2)cc1	.	434	i	-2
C=CCOc1ccc(C(c2c(C(=O)O)[nH]c3ccccc23)c2c(C(=O)O)[nH]c3ccccc23)cc1	48*	224	i	0
Cn1cc(C2=C(c3ccc(Cl)cc3Cl)C(=O)NC2=O)c2ccccc21	-11	226	+	.
CC(OC(=O)C1CC1)C(=O)Nc1ccc([N+](=O)[O-])cc1Cl (centres undefined)	-2	128	+	5
Cc1ccc(S(=O)(=O)Nc2ccc3c(c2)C(=O)N(C)[C@H]2CC[C@H](CC(=O)O)O[C@@H]2CO3)cc1	-1	.	.	.
N#Cc1c(-c2ccc(Cl)cc2)ccn2nc(CCC(=O)O)nc12	.	169	i	12
COc1ccc(C(=O)N2C[C@H]3[C@@H](c4ccccc42)[C@@H](CO)N3Cc2ccc(Cl)cc2)cc1	4	.	.	.
CC(Nc1ccc2ccccc2c1)C(=O)N/N=C/c1ccncc1 (centres undefined)	61*	238	i	-2
Cc1ccccc1Nc1c(C)c(C)nc2ncnn12	-2	331	i	143*
COc1ccc(NS(=O)(=O)c2cc([N+](=O)[O-])ccc2N/N=C\c2c(C)[nH]c3ccccc23)cc1	.	217	+	2
CC(=O)Oc1c(C)c(C)c2c(c1C)CC[C@@](C)(CCC[C@H](C)CCC[C@H](C)CCCC(C)C)O2	-4	879	+	-7
C[C@@H]1CN([C@@H](C)CO)C(=O)c2cccc(NS(=O)(=O)c3cccs3)c2O[C@@H]1CN(C)S(=O)(=O)c1ccccc1	37*	.	.	.
c1ccc2c(c1)CCN2CCN1CCc2ccccc21	.	516	i	.
CCS(=O)(=O)N1N=C(c2cccc(NS(C)(=O)=O)c2)CC1c1ccc(C)cc1 (centres undefined)	-2	463	+	-4
O=C1c2cccc3c([N+](=O)[O-])ccc(c23)C(=O)N1c1ccccn1	.	368	?	113*
Cc1ccc(S(=O)(=O)Nc2cc(C(C)C)c(O)cc2C)cc1	.	274	+	-3
CCCNC(=O)N1CC2(C1)CN(C(=O)c1ccncc1)[C@H](CO)c1[nH]c3cc(OC)ccc3c12	0	.	.	.
SMILES	CASP6 VEID inh	T cell HTS	Myeloid diff 2	Vif inh
CCCCOC(=O)C1=C(C)NC(=O)NC1c1cccc([N+](=O)[O-])c1 (centres undefined)	-1	256	i	5
O=C(C[C@@H]1CC[C@H]2[C@@H](COC[C@H](O)CN2C(=O)Nc2ccc(C(F)(F)F)cc2)O1)NCCc1ccncc1	-6	.	.	.
N#Cc1cccc(NC(=O)CSc2ccc3c4c(cccc24)C(=O)c2ccccc2-3)c1	.	355	+	.
CCCNC(=O)N1CCC2(CC1)CN(C(=O)COC)[C@@H](CO)c1c2c2ccc(OC)cc2n1C	6	.	.	.
CCC(=O)N1CC[C@H]2[C@H](CO)Nc3ccc(C#Cc4cccnc4)cc3[C@H]21	4	.	.	.
C[C@@H]1CN([C@@H](C)CO)C(=O)Cc2cc(NS(=O)(=O)c3ccc(F)cc3)ccc2O[C@H]1CN(C)C(=O)Nc1cccc2ccccc12	1	.	.	.
O=C(c1ccc2ncsc2c1)N1CCN(c2cccc(C(F)(F)F)c2)CC1	1	.	+	-11
CCCCCSc1nc2c(c(=O)[nH]c(=O)n2C)n1C	-1	320	+	5
CCN(C[C@H]1N[C@@](CC)(C(=O)OC)[C@H]2C(=O)N(Cc3ccccc3)C(=O)[C@@H]12)C(=O)Nc1ccc(OC)cc1	-2	536	+	.
C[C@@H]1CN([C@@H](C)CO)C(=O)c2cc(NS(=O)(=O)c3cn(C)cn3)ccc2O[C@H]1CN(C)S(=O)(=O)c1cccs1	-3	.	.	.
CC(C)CC#Cc1cnc2c(c1)C(=O)N([C@@H](C)CO)C[C@@H](C)[C@H](CN(C)Cc1ccccc1F)O2	-3	.	.	.
CCC(=O)c1cn(/C(=C\C(=O)OC(C)(C)C)CCC(OC)OC)cc1CC	1	812	+	0
CN(C)C=Nc1c(Br)cc(Br)c2nonc12	.	130	i	70*
CCCCNC(=O)C(C)N(CCN(C)C)C(=O)CCCN1C(=O)NC(c2ccc([N+](=O)[O-])cc2)C(C(=O)OCc2ccccc2)=C1C (centres undefined)	.	.	+	0
C[C@H](CO)N1C[C@H](C)[C@H](CN(C)S(=O)(=O)c2cccc(F)c2)Oc2ncc(-c3cccc(F)c3)cc2C1=O	0	.	.	.
O=C1N=C(N2CCCC2)S/C1=C\c1ccccc1	.	360	+	.
C[C@@H]1CN([C@@H](C)CO)C(=O)c2cc(NC(=O)NC3CCCCC3)ccc2O[C@H]1CN(C)CC1CCCCC1	1	.	.	.
COc1ccc(NC(=O)Nc2cccc3c2O[C@@H](CN(C)C)[C@@H](C)CN([C@@H](C)CO)C3=O)cc1	1	.	.	.
COc1ccc(S(=O)(=O)Nc2ccc3c(c2)C(=O)N([C@H](C)CO)C[C@@H](C)[C@@H](CN(C)C(=O)Cc2ccccc2)OCCCC[C@H](C)O3)cc1	-2	.	.	.
CC(NC(=O)C1CCN(S(=O)(=O)c2cccc3cccnc23)CC1)c1ccccc1 (centres undefined)	6	492	+	-2
C[C@H](CO)N1C[C@H](C)[C@@H](CN(C)CC2CC2)OCc2cnnn2CCCC1=O	-29	.	+	-3
COc1ccccc1NC(=O)c1ccc(-c2ccc(Br)cc2)o1	.	367	+	.
Cc1cccc(NC(=O)CNCC(=O)Nc2cccc(C)c2C)c1C	-3	325	i	5
CCOc1ccc(CCNC(=O)CN2C(=O)NC(CCSC)C2=O)cc1OCC (centres undefined)	0	504	+	2
O=C(O)c1ccc(N/N=C/C=C/c2ccc([N+](=O)[O-])o2)cc1	75*	370	i	24
C[C@@H]1CN([C@@H](C)CO)S(=O)(=O)c2ccc(-c3ccncc3)cc2O[C@H]1CN(C)C(=O)CN(C)C	0	.	.	.
O=C(NC1(C(F)(F)F)NC(=O)N(Cc2ccccc2)C1=O)c1cccnc1 (centres undefined)	.	200	i	-1
CCCCNc1nc2sc3c(c2c(=O)n1-c1cccc(Cl)c1)CCN(C)C3	0	274	?	-4
Cc1cccc(NC(=O)Cn2nnc(-c3cccs3)n2)c1C	-1	217	+	-4
CN(C)CC(=O)N1[C@@H]2c3ccc(-c4ccc(F)cc4)c(=O)n3C[C@@H]2[C@@H](CO)[C@@H]1C(=O)NC1CCC1	-2	.	.	.

Source: PubChem
